The text below walks through data of ChEMBL document CHEMBL4477236 (ACS Med Chem Lett, 2016).

In general, IC50 refers to the concentration at which inhibition is half-maximal. A higher IC50 goes with a need for much substance. As a reminder, the EC50 is the concentration that produces a half-maximal response. Read a high EC50 as weaker potency.

Each structure is given as a SMILES string. The source made the active and inactive calls. No cut-off for these calls is given here.

Experiment [1] has as its system CWR22R. In words: Antitumor activity against human CWR22Rv1 cells xenografted in SCID mouse assessed as tumor growth inhibition at 0.15 mmol/kg, ip bid administered for 5 days per week relative to control. It is filed as functional. The following applies: 22Rv1, ip, 120 h, read-out: TGI.
Experiment [2] has as its target T1, Androgen receptor (Homo sapiens) (UniProt P10275).
T1 sequence (whole entry): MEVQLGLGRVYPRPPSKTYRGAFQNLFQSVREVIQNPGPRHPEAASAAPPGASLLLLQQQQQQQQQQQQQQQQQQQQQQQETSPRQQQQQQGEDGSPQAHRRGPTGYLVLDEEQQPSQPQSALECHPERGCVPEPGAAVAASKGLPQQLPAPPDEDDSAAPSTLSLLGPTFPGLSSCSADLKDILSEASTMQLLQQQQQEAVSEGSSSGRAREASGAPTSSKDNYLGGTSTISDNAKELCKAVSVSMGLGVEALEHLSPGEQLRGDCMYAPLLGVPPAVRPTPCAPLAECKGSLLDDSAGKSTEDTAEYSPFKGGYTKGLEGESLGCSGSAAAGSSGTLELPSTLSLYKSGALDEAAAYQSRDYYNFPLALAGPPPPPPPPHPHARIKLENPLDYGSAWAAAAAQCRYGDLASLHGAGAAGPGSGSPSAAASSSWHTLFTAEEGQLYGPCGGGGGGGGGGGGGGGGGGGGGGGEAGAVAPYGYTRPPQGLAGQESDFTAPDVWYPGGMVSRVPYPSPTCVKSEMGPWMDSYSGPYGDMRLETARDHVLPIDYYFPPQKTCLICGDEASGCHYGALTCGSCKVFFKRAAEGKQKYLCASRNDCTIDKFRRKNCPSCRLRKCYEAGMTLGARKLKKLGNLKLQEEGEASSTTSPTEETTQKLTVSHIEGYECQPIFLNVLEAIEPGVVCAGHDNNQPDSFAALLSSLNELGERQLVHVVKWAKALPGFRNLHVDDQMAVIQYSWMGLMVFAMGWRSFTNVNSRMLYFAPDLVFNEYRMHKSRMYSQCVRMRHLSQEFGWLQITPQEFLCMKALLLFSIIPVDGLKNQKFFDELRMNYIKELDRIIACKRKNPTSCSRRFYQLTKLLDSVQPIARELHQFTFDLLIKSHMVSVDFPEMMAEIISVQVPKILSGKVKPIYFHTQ
In words: Induction of AR-V7 degradation in human CWR22Rv1 cells upto 7.5 uM after 72 hrs by Western blot analysis. It is filed as cell-based. The gist of the method: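 CWR22Rv1 cells treated across 0 → 7.5 μM for 72 h. Lysates analysed by Western blot for f-AR and AR-V7. EC50 taken from dose–response curves.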
In general terms: Immunoblotting shows a protein as a band on a membrane.

The target of experiment [3] is T1, Androgen receptor (Homo sapiens). Put plainly: Induction of AR-V7 degradation in human CWR22Rv1 cells at 15 uM after 24 hrs by Western blot analysis. It is filed as cell-based. The method in brief:
(§1)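 CWR22Rv1 prostate cancer cells exposed to compound at 15 μM for 24 h. Protein lysates analysed by Western blot for f-AR and AR-V7 expression.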

A further experiment has as its system LNCaP. Put plainly: Antiproliferative activity against human LNCAP cells after 7 days by MTT assay. The experiment is classed as functional, cell-based. The following applies: 168 h. The gist of the method:
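LNCaP cell growth measured by MTT assay. GI50, the concentration giving 50% growth inhibition, was obtained by nonlinear regression of dose–response curves pooled from at least three independent experiments; SEM < 10%.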
For orientation: Tetrazolium dyes change colour on reduction, which living cells bring about.

Experiment [4] has as its system CWR22R. In words: Antiproliferative activity against human CWR22Rv1 cells after 7 days by MTT assay. It is filed as functional, cell-based. The following applies: 22Rv1, 168 h. The method in brief:
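MTT proliferation assay in CWR22Rv1 human prostate cancer cells. GI50, the concentration causing 50% growth inhibition, was read from dose–response curves.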

Experiment [5] has as its target T1, Androgen receptor (Homo sapiens). In words: Inhibition of DHT-induced androgen receptor transactivation in human LNCaP cells at 10 uM after 24 hrs by luciferase reporter gene assay relative to control. It is filed as cell-based. The gist of the method:
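LNCaP cells dual-transfected with the probasin luciferase reporter AAR2-luc plus the Renilla vector pRL-null. Cells treated with compound at 10 μM for 24 h with 10 nM DHT. Luminescence read and normalized to Renilla activity. Result expressed as fold induction over unstimulated baseline. Replicates from three independent experiments.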
Background: A reporter such as luciferase makes a cellular process visible.

In another experiment the target is T2, Androgen receptor (Homo sapiens, UniProt P10275).
T2 sequence (P10275 whole entry): T1 sequence (whole entry)
In words: Inhibition of DHT-induced androgen receptor transactivation in human LNCaP cells after 24 hrs by luciferase reporter gene assay relative to control. The experiment is classed as cell-based.

For experiment [6], the target named is T3, Steroid 17-alpha-hydroxylase/17,20 lyase (Homo sapiens, UniProt P05093).
T3 sequence (P05093 whole entry): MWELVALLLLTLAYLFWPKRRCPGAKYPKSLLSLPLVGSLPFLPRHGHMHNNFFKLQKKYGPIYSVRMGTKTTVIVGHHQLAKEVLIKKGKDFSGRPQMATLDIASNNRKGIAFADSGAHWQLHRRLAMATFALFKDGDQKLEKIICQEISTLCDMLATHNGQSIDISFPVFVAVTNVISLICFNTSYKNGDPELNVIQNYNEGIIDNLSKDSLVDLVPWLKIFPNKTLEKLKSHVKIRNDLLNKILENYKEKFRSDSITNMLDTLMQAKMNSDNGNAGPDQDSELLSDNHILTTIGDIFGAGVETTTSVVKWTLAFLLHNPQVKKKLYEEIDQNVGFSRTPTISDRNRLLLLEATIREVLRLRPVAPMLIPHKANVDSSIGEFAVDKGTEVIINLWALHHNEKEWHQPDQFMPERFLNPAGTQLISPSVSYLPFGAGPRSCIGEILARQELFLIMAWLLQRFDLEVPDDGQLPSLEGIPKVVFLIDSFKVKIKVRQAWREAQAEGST
Put plainly: Inhibition of CYP17 (unknown origin). The gist of the method:
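CYP17 enzyme activity measured in duplicate over a range of inhibitor concentrations. IC50 read from the dose–response curve as the concentration giving 50% inhibition.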

In experiment [7] the target is T1, Androgen receptor (Homo sapiens). Put plainly: Induction of full length androgen receptor degradation in human CWR22Rv1 cells at 15 uM after 24 hrs by Western blot analysis. The experiment is classed as cell-based. The method in brief:
as §1

`C[C@]12CC[C@H](OC(=O)n3ccnc3)CC1=CC[C@@H]1[C@@H]2CC[C@]2(C)C(n3cnc4ccccc43)=CC[C@@H]12`: in the experiment with CWR22R [1], the inhibition in vivo at 150 µmol/kg was found to be 70%. For the same compound, the outcome in experiment [2] and in experiment [3] was Active.
For `C[C@]12CC[C@@H](n3ccnc3)CC1=CC[C@@H]1[C@@H]2CC[C@]2(C)C(n3cnc4ccccc43)=CC[C@@H]12`, the values for the IC50 in the experiment with LNCaP and in the experiment on CWR22R [4] were 8.91 µM and 9.88 µM, respectively. Besides, the inhibition entry in experiment [5] is “Active”.
In the case of `C[C@]12CC[C@H](OC(=S)n3ccnc3)CC1=CC[C@@H]1[C@@H]2CC[C@]2(C)C(n3cnc4ccccc43)=CC[C@@H]12`, the IC50 in the experiment with LNCaP was 9.57 µM; in the experiment with CWR22R [4], 7.52 µM. For the same compound, the EC50 at Androgen receptor was below 0.1 µM. In experiment [5], the inhibition entry is “Active”.
Turning to `CO[C@H]1CC[C@@]2(C)C(=CC[C@@H]3[C@@H]2CC[C@]2(C)C(n4cnc5ccccc54)=CC[C@@H]32)C1`, the IC50 came out at 8.71 µM in the experiment with LNCaP, 7.5 µM in the experiment on CWR22R [4] and 39 µM in [6]. Further, the inhibition entry in experiment [5] was “Active”.
As to `C[C@]12CC[C@@H]3c4ccc(C(=O)O)cc4CC[C@H]3[C@@H]1CC=C2n1cnc2ccccc21`, the inhibition result in experiment [5] is “Active”. Besides, the result in experiment [3] was Active.
Take `C[C@]12CC[C@H]3[C@@H](C[C@@H](n4ccnc4)C45CC4CC[C@]35C)[C@@H]1CC=C2n1cnc2ccccc21` (some centres not stated): the IC50 in the experiment on LNCaP was found to be 6.61 µM; in the experiment on CWR22R [4], 12.3 µM. The compound further displayed an EC50 at Androgen receptor of 0.47 µM. The inhibition result in experiment [5] was “Active”.
In the case of `C[C@]12CC[C@@H]3c4ccc(O)cc4CC[C@H]3[C@@H]1CC=C2n1cnc2ccccc21`, the half-maximal inhibitory concentration (IC50) in the experiment on LNCaP was 3.89 µM; with CWR22R [4], 0.5 µM; in experiment [6], 25.9 µM. The inhibition result in experiment [5] is “Active”.
In the experiment on LNCaP, `CNC(=O)c1ccc(N2C(=S)N(c3ccc(C#N)c(C(F)(F)F)c3)C(=O)C2(C)C)cc1F` [ENZALUTAMIDE] gave an IC50 of 4.85 µM.
Regarding `C[C@]12CC[C@H](OCc3ccccc3)CC1=CC[C@@H]1[C@@H]2CC[C@]2(C)C(n3cnc4ccccc43)=CC[C@@H]12`, the values for the IC50 with LNCaP and in the experiment on CWR22R [4] were 5.12 µM and 1.2 µM, respectively. The inhibition result in experiment [5] is “Active”.
For the compound `COC(=O)c1ccc2c(c1)CC[C@@H]1[C@@H]2CC[C@]2(C)C(n3cnc4ccccc43)=CC[C@@H]12`, the IC50 was 6.91 µM with LNCaP, 8.74 µM in the experiment with CWR22R [4] and above 15 µM in [6]. For the same compound, the inhibition result in [5] was “Active”.
Consider `C[C@]12CC[C@H](OCc3ccncc3)CC1=CC[C@@H]1[C@@H]2CC[C@]2(C)C(n3cnc4ccccc43)=CC[C@@H]12`, for which the outcome in experiment [7], in [2] and in [3] was Active. Also, the IC50 with LNCaP is 2.45 µM; with CWR22R [4], 3.24 µM; in [6] it was above 15 µM. At Androgen receptor, this compound displayed an EC50 of 1.65 µM. Besides, the inhibition entry in experiment [5] is “Active”.
As for `C[C@]12CC[C@H](OCc3cccnc3)CC1=CC[C@@H]1[C@@H]2CC[C@]2(C)C(n3cnc4ccccc43)=CC[C@@H]12`, the IC50 with LNCaP is 4.26 µM; with CWR22R [4], 0.81 µM. Also, in [5], the inhibition result was “Active”.
For the compound `C[C@]12CCC=CC1=CC[C@@H]1[C@@H]2CC[C@]2(C)C(n3cnc4ccccc43)=CC[C@@H]12`, the inhibition result in experiment [5] was “Active”.
`C[C@]12CC[C@H](O)CC1=CC[C@@H]1[C@@H]2CC[C@]2(C)C(n3cnc4ccccc43)=CC[C@@H]12` [GALETERONE]: the inhibition in vivo at 150 µmol/kg in the experiment with CWR22R [1] was 60%. In addition, the values for the IC50 (with LNCaP; with CWR22R [4]; in experiment [6]) were 3.93 µM, 8.91 µM and 0.14 µM, respectively.
Regarding `C[C@]12CC[C@H](n3ccnc3)CC1=CC[C@@H]1[C@@H]2CC[C@]2(C)C(n3cnc4ccccc43)=CC[C@@H]12`, the result in experiment [7], in experiment [2] and in experiment [3] was Active. For the same compound, the IC50 is 1.64 µM with LNCaP, 2.54 µM in the experiment with CWR22R [4] and 0.48 µM in experiment [6]. The same compound showed an EC50 at Androgen receptor of 0.19 µM. The inhibition entry in [5] is “Active”.
Turning to `C[C@]12CC[C@H](O)CC1=CC[C@@H]1[C@@H]2CC[C@]2(C)C(c3cccnc3)=CC[C@@H]12` [ABIRATERONE], in experiment [6], the IC50 amounted to 0.048 µM.
